Results from different studies.
Lines come from different studies, so protocols differ.

With `CS(=O)(=O)CCC#N` the MRT was 32.5 h (human, plasma; oral, 1000 mg, single dose, fasted).
The concentration of `CC(C)(Nc1nc(-c2ccccn2)nc2ccccc12)c1ccccn1` is reported as 1460 ng/mL (female BALB/c mouse, plasma; intravenous, 1 mg/kg, 4.98 min).
With `Cc1ccc(C(CC(=O)c2ccc(Oc3ccccc3)c(O)c2)C(N)=O)cc1` (stereo not shown) the chromatographic logP was 4.06 (HPLC).
`N#CN1C[C@H](n2nc(-c3ccc(Oc4ccc(Cl)cn4)cc3)c(C(N)=O)c2N)CCC12CC2` has an MRT of 33 h (human, plasma; oral, 600 mg, fed).
The chromatographic logP of `Oc1cccc(/C=C/c2ccccc2)c1` is reported as greater than 3.14 (HPLC).
`O=c1nc(N2CCN(CC3CCCCC3)CC2)sc2c([N+](=O)[O-])cc(C(F)(F)F)cc12` has a concentration of 336 ng/mL (CD-1 mouse, plasma; oral, 100 mg/kg, 8 h).
`CC[C@H](C)[C@@H]1NC(=O)[C@@](C)(NC(=O)[C@H](CCCNC(=N)N)NC(=O)[C@H](CC(C)C)NC(=O)[C@@H](NC(=O)[C@H](CCC(N)=O)NC(=O)[C@H](CC(C)C)NC(C)=O)[C@@H](C)O)CCCC=CCCC[C@@](C)(C(=O)N[C@@H](CC(C)C)C(=O)N[C@@H](Cc2ccc3ccccc3c2)C(N)=O)NC(=O)[C@H](CCCNC(=N)N)NC(=O)[C@H](CCC(N)=O)NC1=O` has a half-life of 185 min (male BALB/c mouse, plasma; intraperitoneal, 5 mg/kg).
`CC(C)CN(C[C@@H](O)[C@H](Cc1ccccc1)NC(=O)O[C@H]1CO[C@H]2OCC[C@H]21)S(=O)(=O)c1ccc(N)cc1` gave a concentration of 31.4 ng/mL (BALB/c mouse, plasma; intravenous, 25 mg/kg, 12 h).
The chromatographic logP of `COc1cccc(/C=C/c2ccc(O)cc2)c1` is reported as greater than 3.14 (HPLC).
`Cn1cnc2c(F)c(Nc3ccc(Br)cc3Cl)c(C(=O)NOCCO)cc21` has a half-life of 162 min (nude mouse, liver; oral, 10 mg/kg, single dose, tumour-bearing).
With `CC(C)(O)c1ccccc1-c1ccc2[nH]c(/C=C/c3ccc(C(F)(F)F)cc3)nc2c1` the MRT was 99.5 h (male human, plasma; oral, 50 mg, single dose, fasted, healthy volunteers).
With `CC(C)Oc1cccc(-c2cnc(N3CCC(C(N)=O)CC3)s2)c1` the concentration was 83 nM (male Swiss mouse, brain; oral, 30 mg/kg, 4 h, single dose).
`CC1=NN(CNc2ccccn2)C(=O)C1=NNn1c(-c2ccccc2)nc2ccccc2c1=O` has a logP of 3.87.
`c1cnc2ccc(Nc3nc(NC4CC4)c4nc[nH]c4n3)cc2c1` gave an MRT(0-t) of 9.6 h (human, plasma; oral, 800 mg/m², patients).
With `CC(C)(C)c1ccc(O)c(CN(Cc2cc(C(C)(C)C)ccc2O)C2CCC(NC(N)=O)CC2)c1` (stereo not shown) the half-life was 149 min (male C57BL/6 mouse, plasma; intraperitoneal, 10 mg/kg, single dose).
`CCc1ccc(Cc2cc([C@@H]3O[C@H](CO)[C@@H](O)[C@H](O)[C@H]3O)cc3c2CCC3)cc1` has a half-life of 186 min (male C57BL/6 mouse, plasma; oral, 0.3 mg/kg).
The logP of `O=C1NN=C(N=Cc2ccc(O)c(O)c2)C1=NNn1c(-c2ccccc2)nc2ccccc2c1=O` is reported as 3.38.
`CCCN(CCC)CCc1cccc2c1CC(=O)N2` gave a hepatocyte CLint of 16.3 µL/min/10⁶ cells (metabolic stability; dog, hepatocytes; 1 µM).
With `O=C(O)C1CCN(c2ncc(-c3ccc4c(c3)OCCCO4)s2)CC1` the concentration was 7580 ng/mL (male Swiss mouse, plasma; oral, 30 mg/kg, 1 h, single dose).
For `Oc1cccc(CCc2ccccc2)c1`, the chromatographic logP was greater than 3.14 (HPLC).
`CCc1cc(C(=O)NC)c2nccc(N3CCc4c(cc(Cn5ccnc5)cc4-c4cn(C)nc4C(F)(F)F)C3=O)c2c1` gave a half-life of 48 min (male CD-1 mouse, plasma; intravenous, 3 mg/kg).
`Nc1ccc(-c2ccc3ncc(-c4noc(C(F)(F)F)n4)cc3c2)cc1` has a scaled CLint of 115 mL/min/kg (metabolic stability; beagle dog, liver microsomes; 1 µM).
